Legend:
[1] = system: Vero; assay: Antiviral activity against herpes simplex virus type 1 KOS (PAAr5) plaque forming unit grown on African green monkey kidney Vero cells upon incubation for 1 hour at 37 degrees C with compound dissolved in DMSO; details: Chlorocebus sabaeus
[2] = system: HFF; assay: Antiviral activity against human cytomegalovirus Ad169 (WT) plaque forming unit grown on Human foreskin fibroblast cells upon incubation for 1 hour at 37 degrees C with compound dissolved in DMSO; type: functional, cell-based, Human betaherpesvirus 5
Procedure, shortened: (§1)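 Plaque reduction: about 50 PFU added per well of a 24-well dish of the appropriate cells, 1 h at 37 °C, then the inoculum was replaced by drug-containing DMEM with 10% FBS and 0.8% carboxymethyl cellulose. DMSO stocks were 200-fold. Plates were held at 37 °C until plaques formed. Plaques were counted microscopically or after crystal violet stain. Percent inhibition was taken against the uninhibited control, with IC50 by linear regression.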

[3] = system: Vero; assay: Antiviral activity against herpes simplex virus type 2 (V826A) plaque forming unit grown on Human foreskin fibroblast cells upon incubation for 1 hour at 37 degrees C with compound dissolved in DMSO; type: functional, cell-based; details: Chlorocebus sabaeus
Procedure, shortened: as §1

[4] = system: Vero; assay: Antiviral activity against herpes simplex virus type 1 KOS (PFAr2) plaque forming unit grown on Human foreskin fibroblast cells upon incubation for 1 hour at 37 degrees C with compound dissolved in DMSO; type: functional, cell-based; details: Chlorocebus sabaeus
Procedure, shortened: as §1

[5] = system: Vero; assay: Antiviral activity against herpes simplex virus type 1 KOS (WT) plaque forming unit grown on African green monkey kidney Vero cells upon incubation for 1 hour at 37 degrees C with compound dissolved in DMSO; details: Chlorocebus sabaeus
[6] = system: Vero; assay: Antiviral activity against herpes simplex virus type 1 KOS (AraAr13) plaque forming unit grown on Human foreskin fibroblast cells upon incubation for 1 hour at 37 degrees C with compound dissolved in DMSO; type: functional, cell-based; details: Chlorocebus sabaeus
Procedure, shortened: as §1

[7] = system: Vero; assay: Antiviral activity against herpes simplex virus type 2 (WT) plaque forming unit grown on Human foreskin fibroblast cells upon incubation for 1 hour at 37 degrees C with compound dissolved in DMSO; type: functional, cell-based; details: Chlorocebus sabaeus
Procedure, shortened: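 Plaque reduction: about 50 PFU per well onto the appropriate cell monolayer, adsorbed 1 h at 37 °C. Inoculum was then replaced with DMEM containing 10% FBS, 0.8% carboxymethyl cellulose and diluted compound from 200-fold DMSO stocks. Plates were held at 37 °C until plaques formed, which were counted microscopically or after crystal violet staining. IC50 came from linear regression of % inhibition versus untreated control, as the mean of two determinations.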

Cn1cc(C(=O)NCc2ccc(Cl)cc2)c(=O)c2cc(CN3CCOCC3)sc21
IC50 [1]: 800 nM
IC50 [2]: 1500 nM
IC50 [3]: > 50000 nM
IC50 [4]: 2500 nM
IC50 [5]: 5600 nM
IC50 [6]: 2100 nM
IC50 [7]: 800 nM

— ChEMBL document CHEMBL1141075, “4-Oxo-4,7-dihydrothieno[2,3-b]pyridines as non-nucleoside inhibitors of human cytomegalovirus and related herpesvirus polymerases” (J Med Chem, 2005)
